ChEMBL document CHEMBL1132294, “Derivatives of the new ring system indolo[1,2-c]benzo[1,2,3]triazine with potent antitumor and antimicrobial activity” (J Med Chem, 1999)
Values after ≈ are worked out from the molar mass of the structure shown.

Experiments:
HT-29 = assay: Antitumor activity was evaluated against human colon adenocarcinoma cell line HT-29.; format: functional, cell-based
In short: (§1)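 Solid-tumour and KB lines: exponentially growing cells seeded at 5×10⁴ cells/mL, allowed to adhere 16 h, then serial drug dilutions added. Viability by MTT after 4 days. Growth expressed as % of untreated controls, 50% inhibitory concentration by linear regression. Untreated cells undergo at least three rounds of multiplication.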

L1210 = assay: Antitumor activity was evaluated against leukemia cell line L1210 (mouse leukemia).; format: functional, cell-based
In short: (§2)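 Exponentially growing leukemia/lymphoma cells resuspended at 1×10⁵ cells/mL in RPMI with serial drug dilutions. Viability by MTT after 4 days at 37 °C. Concentration giving 50% growth inhibition versus untreated controls found by linear regression. Mean of at least three experiments.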

Streptococcus = assay: Antibacterial activity was evaluated against streptococcus.; format: functional
In short: (§3)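 Recent clinical isolates grown in nutrient broth, pH 7.2, inoculum 10³ bacterial cells/tube, with serial compound dilutions. […] Mean of at least three separate experiments.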

Trichophyton benhamiae = assay: Antimycotic activity against Trichophyton mentagrophytes was evaluated. MIC was defined as compound concentration at which no macroscopic signs of fungal growth were detected.; format: functional, Arthroderma benhamiae
In short: (§4)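 Yeast inocula from 30 h Sabouraud dextrose broth cultures at 37 °C, diluted to 5×10³ cells/mL. Dermatophyte inocula from 5-day cultures, homogenized and diluted to 0.05 OD₅₉₀/mL. Inocula added to medium with serial dilutions, incubated at 37 °C, read visually at 2 days (yeast) or 3 days (dermatophytes). Mean of at least three experiments.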

MT4 = assay: Antitumor activity was evaluated against leukemia cell line MT-4(human CD4+ T cells expressing the TAT gene of HTLV-1).; format: functional, cell-based; in short: as §2
Salmonella = assay: Antibacterial activity was evaluated against salmonella.; format: functional; in short: as §3
CCRF-CEM = assay: Antitumor activity was evaluated against leukemia cell line CCRF-CEM(human acute T lymphoblastic leukemia).; format: functional, cell-based
In short: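 Exponentially growing leukemia/lymphoma cells resuspended at 1×10⁵ cells/mL in RPMI with serial drug dilutions. Viability by MTT after 4 days at 37 °C. Mean of at least three experiments.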

IMR-32 = assay: Antitumor activity was evaluated against human neuroblastoma cell line IMR-32.; format: functional, cell-based; in short: as §1
Candida tropicalis = assay: Antimycotic activity against Candida paratropicalis was evaluated. MIC was defined as compound concentration at which no macroscopic signs of fungal growth were detected.; format: functional; in short: as §4
[1] = tested on: Mycolicibacterium smegmatis; assay: Antibacterial activity was evaluated against Mycobacterium smegmatis; format: functional
In short: (§5)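 Mycobacterial suspension (turbidity of 1 McFarland standard, 10⁸ CFU/mL) added to Middlebrook 7H9 with 0.5% glycerol, 10% OADC and serial compound dilutions. Incubated at 37 °C, 1 day for M. smegmatis and M. fortuitum, 9 days for MAC. Viable mycobacteria counted by MTT. MIC given as mean of at least three separate experiments.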

Staphylococcus = assay: Antibacterial activity was evaluated against staphylococcus; format: functional; in short: as §3
Shigella = assay: Antibacterial activity was evaluated against shigella.; format: functional; in short: as §3
MOLT-4 = assay: Antitumor activity was evaluated against leukemia cell line MOLT-4(human acute T lymphoblastic leukemia); format: functional, cell-based; in short: as §2
[2] = tested on: Mycolicibacterium fortuitum; assay: Antibacterial activity was evaluated against Mycobacterium fortuitum.; format: functional; in short: as §5
Candida parapsilosis = assay: Antimycotic activity against Candida parapsilosis was evaluated. MIC was defined as compound concentration at which no macroscopic signs of fungal growth were detected.; format: functional; conditions: Lodderomyces parapsilosis; in short: as §4
WIL2-NS = assay: Antitumor activity was evaluated against lymphoma cell line Wil2-NS (human splenic B lymphoblastoid cells).; format: functional, cell-based; in short: as §2
Cryptococcus neoformans = assay: Antimycotic activity against Cryptococcus neoformans was evaluated. MIC was defined as compound concentration at which no macroscopic signs of fungal growth were detected.; format: functional; in short: as §4
Mycobacterium = assay: Antibacterial activity was evaluated against MAC (Mycobacterium Avium Complex ); format: functional; in short: as §5
CHO-K1 = assay: Antitumor activity was evaluated against Chinese hamster ovary carcinoma cell line CHO-K1.; format: functional, cell-based; conditions: Cricetulus griseus; in short: as §1
[3] = tested on: Mycobacterium tuberculosis; assay: Antibacterial activity was evaluated against Mycobacterium tuberculosis (ATCC); format: functional
In short: (§6)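 Broth microdilution in Middlebrook 7H9 with 0.5% glycerol and 10% OADC, containing serial concentrations of compound (diluted in medium from a DMSO solution). Plates were incubated 9 days at 37 °C, and viable bacteria were read by MTT. MIC is the mean of at least three separate experiments.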

Candida albicans = assay: Antimycotic activity against Candida albicans was evaluated as minimum inhibitory concentration of compound at which no macroscopic signs of fungal growth were detected; format: functional; in short: as §4
CCRF-SB = assay: Antitumor activity was evaluated against leukemia cell line CCRF-SB(human acute B lymphoblastic leukemia).; format: functional, cell-based; in short: as §2
[4] = tested on: Mycobacterium tuberculosis; assay: Antibacterial activity was evaluated against Mycobacterium tuberculosis (clinical isolate 1104); format: functional; in short: as §6
HeLa = assay: Antitumor activity was evaluated against human cervix carcinoma cell line HeLa.; format: functional, cell-based; in short: as §1
Aspergillus fumigatus = assay: Antimycotic activity against Aspergillus fumigatus was evaluated as compound minimum inhibitory concentration at which no macroscopic signs of fungal growth were detected.; format: functional
ACHN = assay: Antitumor activity was evaluated against human renal adenocarcinoma cell line ACHN.; format: functional, cell-based; in short: as §1
5637 = assay: Antitumor activity was evaluated against human bladder carcinoma cell line 5637.; format: functional, cell-based; in short: as §1

## O=Nc1c2ccccc2n2nnc3cc(Cl)ccc3c12
HT-29
  IC50: 35 µM
L1210
  IC50: 2.4 µM
Streptococcus
  MIC: 0.4 µM (≈ 0.113 µg/mL)
Trichophyton benhamiae
  MIC: 50 µM (≈ 14.1 µg/mL)
MT4
  IC50: 0.9 µM
Salmonella
  MIC: > 200 µM
CCRF-CEM
  IC50: 1.8 µM
IMR-32
  IC50: 2.2 µM
Candida tropicalis
  MIC: 25 µM (≈ 7.07 µg/mL)
[1]
  MIC: > 5 µM
Staphylococcus
  MIC: 0.4 µM (≈ 0.113 µg/mL)
Shigella
  MIC: > 200 µM
MOLT-4
  IC50: 1.1 µM
[2]
  MIC: > 5 µM
Candida parapsilosis
  MIC: 3 µM (≈ 0.848 µg/mL)
WIL2-NS
  IC50: 0.8 µM
Cryptococcus neoformans
  MIC: 1.6 µM (≈ 0.452 µg/mL)
Mycobacterium
  MIC: 0.6 µM (≈ 0.17 µg/mL)
CHO-K1
  IC50: 9.3 µM
[3]
  MIC: 4.4 µM (≈ 1.24 µg/mL)
Candida albicans
  MIC: 12 µM (≈ 3.39 µg/mL)
CCRF-SB
  IC50: 2.8 µM
[4]
  MIC: 5.9 µM (≈ 1.67 µg/mL)
HeLa
  IC50: 9.2 µM
Aspergillus fumigatus
  MIC: 6.2 µM (≈ 1.75 µg/mL)
ACHN
  IC50: 7.6 µM
5637
  IC50: 2.6 µM
